The source made the active and inactive calls. The rule behind the calls is not given here.
Key:
[1] = molecular target: T1, Proteasome subunit beta type-8 (Homo sapiens) (UniProt P28062); test: Inhibition of human 20S immunoproteasome beta 5 subunit assessed as inhibition of BMV037 probe labeling at 1 to 10 uM incubated for 1 hr by SDS-PAGE analysis; conditions: dose 1-10 µM
T1 sequence (whole entry): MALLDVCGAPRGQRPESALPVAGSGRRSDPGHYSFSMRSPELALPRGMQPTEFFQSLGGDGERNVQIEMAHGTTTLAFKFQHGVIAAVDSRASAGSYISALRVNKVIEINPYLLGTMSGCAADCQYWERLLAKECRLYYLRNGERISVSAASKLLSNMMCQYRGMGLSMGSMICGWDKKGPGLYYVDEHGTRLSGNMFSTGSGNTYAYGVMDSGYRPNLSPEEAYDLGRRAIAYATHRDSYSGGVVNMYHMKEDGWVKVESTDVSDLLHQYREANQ
Method in brief: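 Purified human immuno-20S (20 nM) was incubated with compound at 37°C for 1 h, then labelled with 10 µM BMV037 at 37°C for 2 h. Samples were run on 4-12% Bis-Tris gel with MES buffer, and active subunits were visualised by Cy5 fluorescence.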

[2] = Inhibition of Plasmodium falciparum 20S proteasome beta 1 subunit caspase-like activity using fluorogenic peptide Ac-nLPnLD-AMC as substrate in presence of PA28alpha incubated for 1 to 2 hrs by fluorescence microplate reader assay
[3] = molecular target: T2, Proteasome Macropain subunit MB1 (Homo sapiens, UniProt P28074); test: Inhibition of human 20S constitutive proteasome beta 5 subunit chymotrypsin-like activity using fluorogenic peptide Ac-WLA-AMC as substrate in presence of PA28alpha incubated for 1 to 2 hrs by fluorescence microplate reader assay
T2 sequence (P28074 whole entry): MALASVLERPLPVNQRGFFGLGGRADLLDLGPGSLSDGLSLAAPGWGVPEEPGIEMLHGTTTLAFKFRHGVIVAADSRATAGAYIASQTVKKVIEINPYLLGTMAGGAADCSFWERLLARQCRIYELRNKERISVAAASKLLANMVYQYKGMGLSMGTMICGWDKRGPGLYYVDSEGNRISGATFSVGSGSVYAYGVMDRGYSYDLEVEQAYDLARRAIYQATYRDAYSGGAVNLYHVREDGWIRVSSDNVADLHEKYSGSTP

[4] = Inhibition of Plasmodium falciparum 20S proteasome beta 5 subunit chymotrypsin-like activity using fluorogenic peptide Ac-WLA-AMC as substrate in presence of PA28alpha incubated for 1 to 2 hrs by fluorescence microplate reader assay
[5] = molecular target: T3, Proteasome subunit beta type-8 (Homo sapiens, UniProt P28062); test: Inhibition of human 20S immunoproteasome beta 5 subunit chymotrypsin-like activity using fluorogenic peptide Ac-WLA-AMC as substrate in presence of PA28alpha incubated for 1 to 2 hrs by fluorescence microplate reader assay
T3 sequence (P28062 whole entry): T1 sequence (whole entry)

[6] = molecular target: T4, Proteasome subunit beta type-7 (Homo sapiens, UniProt Q99436); test: Inhibition of human 20S constitutive proteasome beta 2 subunit trypsin-like activity using fluorogenic peptide Ac-WLR-AMC as substrate in presence of PA28alpha incubated for 1 to 2 hrs by fluorescence microplate reader assay
T4 sequence (Q99436 whole entry): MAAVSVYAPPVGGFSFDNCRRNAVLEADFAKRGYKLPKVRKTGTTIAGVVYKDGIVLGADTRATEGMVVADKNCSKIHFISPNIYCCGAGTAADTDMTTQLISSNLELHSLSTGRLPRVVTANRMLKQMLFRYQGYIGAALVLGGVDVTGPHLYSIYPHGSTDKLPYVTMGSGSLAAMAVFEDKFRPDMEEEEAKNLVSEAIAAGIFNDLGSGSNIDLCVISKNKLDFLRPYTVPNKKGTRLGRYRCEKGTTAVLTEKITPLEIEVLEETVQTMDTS

[7] = system: Plasmodium falciparum; test: Antiplasmodial activity against sorbitol synchronized ring stage Plasmodium falciparum 3D7 assessed as reduction in parasitemia incubated for 72 hrs by Syto-61 staining dye based flow cytometry analysis; type: functional; conditions: read-out: LD50 (the source's name)
Method in brief: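 Sorbitol-treated ring-stage parasites in O+ human erythrocytes were incubated with compound for 72 h, and viability was read in the second cycle. Read-out was Syto-61 (2 µM) flow cytometry of parasitemia, normalized to untreated and 2 µM DHA-killed controls. Mean ± SEM of three independent experiments.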

[8] = system: Plasmodium falciparum 3D7; test: Inhibition of 20S proteasome beta 5 subunit in bortezomib-resistant Plasmodium falciparum 3D7 assessed as inhibition of BMV037 probe labeling at 1 to 10 uM incubated for 1 hr by SDS-PAGE analysis; conditions: dose 1-10 µM
[9] = molecular target: T5, Proteasome subunit beta type-10 (Homo sapiens, UniProt P40306); test: Inhibition of human 20S immunoproteasome beta 2 subunit trypsin-like activity using fluorogenic peptide Ac-WLR-AMC as substrate in presence of PA28alpha incubated for 1 to 2 hrs by fluorescence microplate reader assay
T5 sequence (P40306 whole entry): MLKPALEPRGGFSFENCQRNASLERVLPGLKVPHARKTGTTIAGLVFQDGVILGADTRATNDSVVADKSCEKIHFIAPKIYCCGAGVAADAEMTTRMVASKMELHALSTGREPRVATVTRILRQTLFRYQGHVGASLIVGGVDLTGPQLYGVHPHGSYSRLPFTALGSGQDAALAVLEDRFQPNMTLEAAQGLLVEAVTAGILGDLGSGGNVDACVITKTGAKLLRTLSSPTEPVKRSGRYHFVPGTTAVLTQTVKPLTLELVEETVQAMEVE

[10] = system: Plasmodium falciparum; test: Antiplasmodial activity against DHA-resistant and sorbitol synchronized ring stage forms of Plasmodium falciparum Cam3.II^R539T expressing K13 mutant assessed as reduction in parasitemia incubated for 3 hrs by pulse exposure based Syto-61 staining dye based flow cytometry analysis; type: functional; conditions: read-out: LD50 (the source's name)
Method in brief: (§1)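 Tightly synchronized early-ring parasites (1-3 h post-invasion) exposed to compound for 3 h, then viability assessed in the next cycle. Cells stained with 2 µM Syto-61 and parasitemia read by flow cytometry, normalized to untreated and kill controls (2 µM DHA, 48-72 h). Mean ± SEM of three independent experiments.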

[11] = Inhibition of Plasmodium falciparum 20S proteasome beta 2 subunit trypsin-like activity using fluorogenic peptide Ac-WLR-AMC as substrate in presence of PA28alpha incubated for 1 to 2 hrs by fluorescence microplate reader assay
[12] = system: Plasmodium falciparum; test: Antiplasmodial activity against DHA-sensitive and sorbitol synchronized ring stage forms of Plasmodium falciparum Cam3.II^rev expressing K13 wild-type genotype assessed as reduction in parasitemia incubated for 3 hrs by pulse exposure based Syto-61 staining dye based flow cytometry analysis; type: functional; conditions: read-out: LD50 (the source's name); method in brief: as §1
[13] = Selectivity index, ratio of LD50 for cytotoxicity against human HepG2 cells to LD50 for antiplasmodial activity against Plasmodium falciparum 3D7 sorbitol-treated ring stage; type: toxicity, cell-based; conditions: read-out: Selectivity Index

SMILES	inhibition [1]	IC50 [2] [nM]	IC50 [3] [nM]	IC50 [4] [nM]	IC50 [5] [nM]	IC50 [6] [nM]	LC50 [7] [nM]	inhibition [8]	IC50 [9] [nM]	LC50 [10] [nM]	IC50 [11] [nM]	LC50 [12] [nM]	selectivity ratio [13]
CC(C)C[C@H](NC(=O)[C@H](Cc1ccccc1)NC(=O)Cc1ccc(O)cc1)B(O)O	Active	600	1.4	10	1.3	680	61	inactive	300	160	60	180	0.7
CC(=O)N1CCC[C@@H]1C(=O)N[C@@H](C)C(=O)N[C@@H](Cc1ccccc1)B(O)O	Active	3190	220	1500	28	> 10000	120	Active	> 10000	820	> 10000	900	56
Cc1ccc(S(=O)(=O)N[C@@H](CC(=O)NCC(C)(C)C)C(=O)N[C@@H](Cc2ccccc2)C(=O)N[C@@H](CC(C)C)B(O)O)cc1	Active	1780	9	16	5	440	65	Active	130	190	70	210	4
